Calls of active or inactive are those of the source. No cut-off for these calls is given here.
Key:
Assay type in all cases: cell-based
[1] = biological target: T1, von Hippel-Lindau disease tumor suppressor/Histone-lysine N-methyltransferase EZH2 (Homo sapiens, UniProt Q15910+P40337); assay: PROTAC activity at VHL/EZH2 degradation in hMLLr AML cell line EOL1 cells assessed as protein degradation at 0.1 uM measured after 24 hrs by Western blot analysis
Outline: (§1)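 Cells were seeded at 0.5–2 million per well and treated for 24 h, or for the stated times at 300 nM in the time course. Lysis was in RIPA with protease inhibitors; ~10 μg protein was run on SDS-PAGE and blotted to PVDF. Detection used fluorescent immunoblotting for EZH2, EED and SUZ12, with β-actin as loading control. Blots are representative of two biological experiments.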

[2] = biological target: T1, von Hippel-Lindau disease tumor suppressor/Histone-lysine N-methyltransferase EZH2; assay: PROTAC activity at VHL/EZH2 degradation in hMLLr AML cell line EOL1 cells assessed as protein degradation at 1 uM measured after 24 hrs by Western blot analysis; outline: as §1
[3] = biological target: T1, von Hippel-Lindau disease tumor suppressor/Histone-lysine N-methyltransferase EZH2; assay: PROTAC activity at VHL/EZH2 degradation in MLLr AML cell line human EOL1 cells assessed as protein degradation at 0.5 uM measured after 24 hrs in presence of 0.05 uM MLN4924 by Western blot analysis
Outline: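 EOL-1 cells were pre-treated for 2 h with MLN4924 (0.05 μM), EPZ-6438 (5 μM) or VHL-1 (5 μM), then given 0.5 μM degrader for 24 h. EZH2 was assessed by Western blot against β-actin. Blots are representative of two biological experiments.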

T1 sequence (P40337 whole entry, looked up): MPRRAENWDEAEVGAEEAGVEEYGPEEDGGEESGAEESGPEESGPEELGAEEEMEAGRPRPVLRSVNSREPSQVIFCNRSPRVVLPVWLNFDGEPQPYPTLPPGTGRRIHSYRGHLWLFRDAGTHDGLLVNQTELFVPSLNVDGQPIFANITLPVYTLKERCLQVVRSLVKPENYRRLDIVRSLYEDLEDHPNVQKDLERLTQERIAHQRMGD
T1 sequence (Q15910 whole entry, looked up): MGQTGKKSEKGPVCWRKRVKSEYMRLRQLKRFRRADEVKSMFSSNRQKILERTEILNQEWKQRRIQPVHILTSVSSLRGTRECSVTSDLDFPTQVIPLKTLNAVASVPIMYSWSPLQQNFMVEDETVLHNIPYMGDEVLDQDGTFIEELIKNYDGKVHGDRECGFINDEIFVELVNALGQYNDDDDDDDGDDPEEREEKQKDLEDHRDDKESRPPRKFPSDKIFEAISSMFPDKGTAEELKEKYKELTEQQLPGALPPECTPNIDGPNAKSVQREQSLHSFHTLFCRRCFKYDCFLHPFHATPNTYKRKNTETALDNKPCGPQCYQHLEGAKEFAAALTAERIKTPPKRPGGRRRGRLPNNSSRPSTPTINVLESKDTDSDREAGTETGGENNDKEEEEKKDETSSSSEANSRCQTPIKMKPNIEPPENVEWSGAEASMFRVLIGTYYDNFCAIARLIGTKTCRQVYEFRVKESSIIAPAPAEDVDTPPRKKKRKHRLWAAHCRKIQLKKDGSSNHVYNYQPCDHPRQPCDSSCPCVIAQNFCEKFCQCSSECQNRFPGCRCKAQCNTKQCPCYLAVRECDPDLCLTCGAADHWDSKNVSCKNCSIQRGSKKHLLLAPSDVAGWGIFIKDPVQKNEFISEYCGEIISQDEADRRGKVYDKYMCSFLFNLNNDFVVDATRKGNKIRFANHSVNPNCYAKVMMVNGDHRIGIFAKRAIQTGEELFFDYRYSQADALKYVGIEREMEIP

- Activity [1]: 100%
- Activity [2]: 100%
- Activity [3]: inactive
Structure (SMILES): CCN(c1cc(-c2ccc(CN3CCN(CCC(=O)NCCCCCCCCCCC(=O)N[C@H](C(=O)N4C[C@H](O)C[C@H]4C(=O)NCc4ccc(-c5scnc5C)cc4)C(C)(C)C)CC3)cc2)cc(C(=O)NCc2c(C)cc(C)[nH]c2=O)c1C)C1CCOCC1

Reference: ChEMBL document CHEMBL5543089, “Discovery of a novel, highly potent EZH2 PROTAC degrader for targeting non-canonical oncogenic functions of EZH2” (Eur J Med Chem, 2024)
